Source: ChEMBL document CHEMBL1121949, “Species- or isozyme-specific enzyme inhibitors. 8. Synthesis of disubstituted two-substrate condensation products as inhibitors of rat adenylate kinases” (J Med Chem, 1982)
Values joined by “and” are separate entries in the source; they are usually repeats but may differ in a detail not shown here. Equal values may be shown once.

Experiments:
[1] = Inhibitory potency against AK M was calculated using the equation KM(ATP) / Ki(ATP varied)
[2] = biological target: T1, Adenylate kinase isoenzyme 1 (Rattus norvegicus, UniProt P39069); assay: Inhibitory activity against rat Adenylate kinase M isoenzyme in the presence of ATP non competitive inhibition
T1 sequence (P39069 whole entry): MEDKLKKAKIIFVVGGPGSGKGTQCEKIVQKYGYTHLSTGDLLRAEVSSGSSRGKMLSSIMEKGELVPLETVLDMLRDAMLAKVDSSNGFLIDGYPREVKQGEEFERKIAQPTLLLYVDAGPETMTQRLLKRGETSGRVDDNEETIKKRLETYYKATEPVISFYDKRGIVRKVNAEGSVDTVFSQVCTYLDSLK
Procedure, shortened: (§1)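 Rat adenylate kinase isozymes AK II or AK-M were used, with AMP or ATP as the varied substrate. Substrate and inhibitor constants (Ki) came from steady-state kinetics. ATP derivatives, and P1,P5-pentaphosphate derivatives with Ki above 0.10 mM, were added as 1:1 Mg complexes, made by adding MgSO4 to their stock solutions.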

[3] = biological target: T2, Adenylate kinase 2, mitochondrial (Rattus norvegicus, UniProt P29410); assay: Inhibitory activity against rat adenylate kinase II was determined in the presence of ATP, competitive inhibition; procedure, shortened: as §1
[4] = Inhibitory potency against AK II was calculated using the equation KM(ATP) / Ki(ATP varied)
[5] = biological target: T2, Adenylate kinase 2, mitochondrial; assay: Inhibitory activity against rat adenylate kinase II was determined in the presence of AMP, competitive inhibition; procedure, shortened: as §1
[6] = Relative potency inhibitory calculated as the ratio of AK-II/AK-M
[7] = biological target: T1, Adenylate kinase isoenzyme 1; assay: Inhibitory activity against rat Adenylate kinase M isoenzyme in the presence of ATP; procedure, shortened: as §1
[8] = biological target: T1, Adenylate kinase isoenzyme 1; assay: Inhibitory activity against rat Adenylate kinase M isoenzyme in the presence of ATP non competitive inhibition
[9] = biological target: T2, Adenylate kinase 2, mitochondrial; assay: Inhibitory activity against rat adenylate kinase II was determined in the presence of ATP, non competitive inhibition; procedure, shortened: as §1
[10] = biological target: T2, Adenylate kinase 2, mitochondrial; assay: Inhibitory activity against rat adenylate kinase II was determined in the presence of AMP, non competitive inhibition; procedure, shortened: as §1
[11] = biological target: T2, Adenylate kinase 2, mitochondrial; assay: Inhibitory activity against rat adenylate kinase II was determined in the presence of ATP, competitive inhibition
[12] = Inhibitory activity against rat adenylate kinase M (AK-M)isoenzyme in the presence of ATP competitive inhibition; procedure, shortened: as §1
[13] = Inhibitory activity against rat adenylate kinase M (AK-M)isoenzyme in the presence of AMP competitive inhibition; procedure, shortened: as §1
[14] = biological target: T2, Adenylate kinase 2, mitochondrial; assay: Inhibitory activity against rat adenylate kinase II was determined in the presence of AMP, competitive and non competitive inhibition; procedure, shortened: as §1
[15] = biological target: T1, Adenylate kinase isoenzyme 1; assay: Inhibitory activity against rat Adenylate kinase M isoenzyme in the presence of ATPnon competitive inhibition; procedure, shortened: as §1
[16] = Inhibitory activity against rat adenylate kinase M (AK-M)isoenzyme in the presence of ATP non competitive; procedure, shortened: as §1
[17] = Inhibitory activity against rat adenylate kinase M (AK-M)isoenzyme in the presence of AMP non competitive; procedure, shortened: as §1
[18] = biological target: T2, Adenylate kinase 2, mitochondrial; assay: Inhibitory activity against rat adenylate kinase II was determined in the presence of ATP; procedure, shortened: as §1
[19] = biological target: T1, Adenylate kinase isoenzyme 1; assay: Inhibitory activity against rat Adenylate kinase M isoenzyme in the presence of AMP; procedure, shortened: as §1
[20] = biological target: T2, Adenylate kinase 2, mitochondrial; assay: Inhibitory activity against rat adenylate kinase II was determined in the presence of AMP; procedure, shortened: as §1
[21] = biological target: T1, Adenylate kinase isoenzyme 1; assay: Inhibitory activity against rat Adenylate kinase M isoenzyme in the presence of ATP competitive inhibition

SMILES | Inhibitory potency [1] | Inhibitory potency [4] | Relative inhibitory potency [6] | Ki [11] | other results
CCSc1nc2c(N)ncnc2n1[C@@H]1O[C@H](COP(=O)(O)OP(=O)(O)OP(=O)(O)O)[C@@H](O)[C@H]1O |  |  |  |  | Ki [7]: 6100 µM
Nc1ncnc2c1ncn2[C@@H]1O[C@H](CO)[C@@H](O)[C@H]1O [ADENOSINE] |  |  |  |  | Ki [8]: 82000 µM; Ki [9]: 87000 µM; Ki [10]: 92000 µM
CCSc1nc2c(N)ncnc2n1C1O[C@H](COP(=O)(O)OP(=O)(O)OP(=O)(O)OP(=O)(O)OP(=O)(O)OC[C@H]2OC(n3cnc4c(N)ncnc43)[C@H](O)[C@@H]2O)[C@@H](O)[C@H]1O (stereo partly specified) | 190 | 1120 | 5.9 | 0.06 µM and 0.08 µM | Ki [12]: 3 µM; Ki [13]: 3.5 µM
CCC[C@@H](OP(=O)(O)OP(=O)(O)OP(=O)(O)OP(=O)(O)OP(=O)(O)OC[C@H]1OC(n2c(SCC)nc3c(N)ncnc32)[C@H](O)[C@@H]1O)[C@H]1OC(n2cnc3c(N)ncnc32)[C@H](O)[C@@H]1O (stereo partly specified) | 4.8 | 1.7 | 0.36 | 52 µM | Ki [12]: 120 µM; Ki [14]: 63 µM; Ki [13]: 160 µM
CCSc1nc2c(N)ncnc2n1C1O[C@H](COP(=O)(O)OP(=O)(O)OP(=O)(O)OP(=O)(O)OP(=O)(O)OC[C@H]2OC(n3c(SCC)nc4c(N)ncnc43)[C@H](O)[C@@H]2O)[C@@H](O)[C@H]1O (stereo partly specified) | < 0.63 | 14 | > 22 | 10 µM and 6.4 µM | Ki [16]: 600 µM; Ki [17]: 900 µM
Nc1ncnc2c1ncn2[C@@H]1O[C@H](COP(=O)(O)O)[C@@H](O)[C@H]1O [ADENOSINE PHOSPHATE] |  |  |  |  | Km [19]: 580 µM; Ki [20]: 80 µM
Nc1ncnc2c1ncn2[C@@H]1O[C@H](COP(=O)(O)OP(=O)(O)OP(=O)(O)O)[C@@H](O)[C@H]1O [ADENOSINE TRIPHOSPHATE] |  |  |  |  | Ki [9]: 90 µM; Ki [2]: 570 µM
CCSc1nc2c(N)ncnc2n1C1O[C@H](COP(=O)(O)OP(=O)(O)OP(=O)(O)OP(=O)(O)OP(=O)(O)O[C@H](C)[C@H]2OC(n3cnc4c(N)ncnc43)[C@H](O)[C@@H]2O)[C@@H](O)[C@H]1O (stereo partly specified) | 18.4 | 60 | 3.3 | 1.5 µM | Ki [12]: 31 µM; Ki [13]: 31 µM; Ki [10]: 2.8 µM

Further lines, with some results ahead:

Inhibitory potency [1] | Inhibitory potency [4] | Relative inhibitory potency [6] | Ki [11] | SMILES | other results
< 0.21 | 0.045 |  |  | C[C@H](OP(=O)(O)OP(=O)(O)OP(=O)(O)O)[C@H]1OC(n2cnc3c(N)ncnc32)[C@H](O)[C@@H]1O (stereo partly specified) | Ki [2]: 1800 µM; Ki [3]: 2000 µM
< 0.095 | 0.17 | > 1.8 |  | Nc1ncnc2c1ncn2C1O[C@H](CCP(=O)(O)OP(=O)(O)OP(=O)(O)O)[C@@H](O)[C@H]1O (stereo partly specified) | Ki [5]: 540 µM; Ki [2]: 4000 µM
< 0.084 | 0.2 | > 2.4 | 450 µM | CCC[C@@H](OP(=O)(O)OP(=O)(O)OP(=O)(O)O)[C@H]1OC(n2cnc3c(N)ncnc32)[C@H](O)[C@@H]1O (stereo partly specified) | Ki [15]: 4500 µM
 |  | 0.13 |  | C[C@@H](OP(=O)(O)OP(=O)(O)OP(=O)(O)O)[C@H]1OC(n2cnc3c(N)ncnc32)[C@H](O)[C@@H]1O (stereo partly specified) | Ki [18]: 2200 µM; Ki [7]: 1800 µM
1.9 | 0.2 | 0.11 |  | CCC[C@H](OP(=O)(O)OP(=O)(O)OP(=O)(O)O)[C@H]1OC(n2cnc3c(N)ncnc32)[C@H](O)[C@@H]1O (stereo partly specified) | Ki [21]: 300 µM; Ki [3]: 450 µM
